Measurements reported in ChEMBL document CHEMBL2176920, “Structure-based selectivity optimization of piperidine-pteridine derivatives as potent Leishmania pteridine reductase inhibitors” (J Med Chem, 2012).
≈ marks a conversion by molar mass, not a printed value. Calls of active or inactive are those of the source. The calls are words filed in the database; no cut-off is given here.

Legend:
Thymidylate synthase [1] = target: T1, Thymidylate synthase (Homo sapiens, UniProt P04818); assay: Inhibition of human TS at 15 uM by spectrophotometric analysis
Procedure, shortened: (§1)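 Purified human enzymes screened in continuous spectrophotometric assays. DMSO was kept below the level affecting activity: under 5% for hDHFR and under 8% for hTS.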
Target sequence in this assay (P04818 2-313 limits assumed): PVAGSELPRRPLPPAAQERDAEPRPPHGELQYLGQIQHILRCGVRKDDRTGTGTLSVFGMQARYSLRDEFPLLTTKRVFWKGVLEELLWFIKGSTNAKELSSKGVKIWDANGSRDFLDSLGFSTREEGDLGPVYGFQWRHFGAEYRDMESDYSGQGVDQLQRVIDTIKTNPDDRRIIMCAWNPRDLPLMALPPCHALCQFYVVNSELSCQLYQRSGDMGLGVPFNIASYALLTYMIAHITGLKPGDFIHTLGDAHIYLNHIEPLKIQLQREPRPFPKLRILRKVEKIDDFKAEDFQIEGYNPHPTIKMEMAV

MRC5 = assay: Toxicity against human MRC5 cells assessed as growth inhibition at 50 ug/mL; type: cell-based
Procedure, shortened: (§2)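 MRC-5 human fibroblasts were grown at 37 °C, 5% CO2, in DMEM with 10% heat-inactivated FBS and extra glutamine. Cells were seeded so that control wells were confluent after 72 h of incubation with compound. Alamar Blue optical density was the read-out. Values are mean ± SD of three independent experiments.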

Leishmania mexicana [2] = assay: Inhibition of pteridine reductase in Leishmania mexicana promastigote assessed as increase in pyrimethamine cytotoxicity by Chou-Talalay method
Leishmania mexicana [3] = assay: Antiparasitic activity against Leishmania mexicana promastigotes assessed as parasite growth at 50 ug/mL; type: functional
Procedure, shortened: (§3)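 Promastigotes grown from 10^5 parasites/mL and harvested in exponential phase at 2 × 10^7/mL. For the assay they were plated at 10^6 cells/mL in 96-well format, so cells were leaving exponential phase for stationary phase. Compound was given at 50 μg/mL alone or together with pyrimethamine at 30 μg/mL. Percent growth inhibition was compared between the single agent and the combination.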

[4] = target: T2, Pteridine reductase 1 (Leishmania major) (UniProt Q01782)
T2 sequence (whole entry): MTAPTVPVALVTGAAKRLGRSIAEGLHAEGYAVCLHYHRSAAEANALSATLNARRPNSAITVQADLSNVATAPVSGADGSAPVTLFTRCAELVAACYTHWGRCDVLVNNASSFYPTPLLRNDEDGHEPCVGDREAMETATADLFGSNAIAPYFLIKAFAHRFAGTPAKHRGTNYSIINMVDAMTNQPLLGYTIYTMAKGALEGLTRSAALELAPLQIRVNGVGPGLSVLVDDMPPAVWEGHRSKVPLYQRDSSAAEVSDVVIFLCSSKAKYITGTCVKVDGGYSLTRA

Leishmania major = assay: Antiparasitic activity against Leishmania major promastigotes assessed as parasite growth at 50 ug/mL; type: functional; procedure, shortened: as §3
Leishmania mexicana [5] = assay: Inhibition of pteridine reductase in Leishmania mexicana promastigote assessed as reduction in cell survival upon H2O2 exposure at ED50 after 48 hrs at 28 degC relative to control
Procedure, shortened: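 L. mexicana promastigotes plated at 10^5 cells/mL and pretreated with compound for 48 h at 28 °C. Then diluted to 2 × 10^4 cells/mL and exposed to increasing H2O2 concentrations for 45 min. Surviving motile parasites counted on a Neubauer grid. Compound-treated, non-H2O2 sample taken as 100%; compared against untreated H2O2-exposed series.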

Thymidylate synthase [6] = target: T1, Thymidylate synthase; assay: Inhibition of human TS at 50 uM by spectrophotometric analysis; procedure, shortened: as §1
Target sequence in this assay (P04818 2-313 limits assumed): as the sequence (P04818 2-313 limits assumed) above

[7] = target: T3, Dihydrofolate reductase (Homo sapiens) (UniProt P00374); assay: Inhibition of human DHFR at 30 uM by spectrophotometric analysis; procedure, shortened: as §1
T3 sequence (whole entry): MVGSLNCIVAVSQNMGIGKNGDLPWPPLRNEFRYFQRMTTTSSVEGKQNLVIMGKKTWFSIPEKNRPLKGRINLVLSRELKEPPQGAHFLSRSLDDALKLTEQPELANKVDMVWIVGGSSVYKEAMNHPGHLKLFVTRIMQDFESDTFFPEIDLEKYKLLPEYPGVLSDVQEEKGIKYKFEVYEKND

Leishmania mexicana [8] = assay: Inhibition of pteridine reductase in Leishmania mexicana promastigote assessed as increase in pyrimethamine-induced growth inhibition by measuring parasite growth at 50 ug/mL; design: scale not given: the % may be the effect or the level left
Procedure, shortened: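 Promastigotes plated at 10^6 cells/mL, leaving exponential and entering stationary phase. Exposed to compound at 50 μg/mL alone or together with pyrimethamine at 30 μg/mL. Percent growth inhibition with compound alone compared with that of each compound plus PYR.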

Thymidylate synthase [9] = target: T1, Thymidylate synthase; assay: Inhibition of human TS by spectrophotometric analysis
Target sequence in this assay (P04818 whole entry): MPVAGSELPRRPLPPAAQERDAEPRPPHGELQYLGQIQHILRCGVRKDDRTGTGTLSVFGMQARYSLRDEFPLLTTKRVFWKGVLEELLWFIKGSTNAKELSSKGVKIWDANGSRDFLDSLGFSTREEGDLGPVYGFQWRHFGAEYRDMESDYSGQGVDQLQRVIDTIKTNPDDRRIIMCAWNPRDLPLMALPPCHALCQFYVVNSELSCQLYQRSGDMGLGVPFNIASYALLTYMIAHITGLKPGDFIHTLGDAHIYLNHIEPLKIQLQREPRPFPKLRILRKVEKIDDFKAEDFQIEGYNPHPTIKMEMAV

[10] = Toxicity against human MRC5 cells assessed as growth inhibition; type: cell-based; conditions: read-out: ED50 (the source's name); procedure, shortened: as §2
Dihydrofolate reductase = target: T4, Dihydrofolate reductase (Homo sapiens, UniProt P00374); assay: Inhibition of human DHFR by spectrophotometric analysis
T4 sequence (P00374 whole entry): T3 sequence (whole entry)

Thymidylate synthase [11] = target: T1, Thymidylate synthase; assay: Inhibition of human TS at 30 uM by spectrophotometric analysis; procedure, shortened: as §1
Target sequence in this assay (P04818 2-313 limits assumed): as the sequence (P04818 2-313 limits assumed) above

[12] = Toxicity against human MRC5 cells assessed as growth inhibition at 100 ug/mL; type: cell-based; conditions: read-out: GI; procedure, shortened: as §2

SMILES	inhibition (Thymidylate synthase [1])	Activity (Leishmania mexicana [3]) [%]	Activity (Leishmania major) [%]	inhibition [7]	Activity (Leishmania mexicana [8]) [%]	GI50 [10] [µg/mL]	inhibition (Thymidylate synthase [11])	further results
COC(=O)C1CCN(C(=O)c2ccc(N(C)Cc3cnc4nc(N)nc(N)c4n3)cc2)CC1	inactive	–	–	–	–	–	–	–
COC(=O)C1CCN(C(=O)c2ccc(NCc3cnc4nc(N)nc(N)c4n3)cn2)CC1	–	95.6	103.4	inactive	17.6	–	–	Activity (MRC5): Non-toxic; fractional inhibitory concentration index (FICI) (Leishmania mexicana [2]): 1.51; FICI [4]: 0.8; inhibition (Leishmania mexicana [5]): Active; inhibition (Thymidylate synthase [6]): inactive
COC(=O)C1CCN(C(=O)c2ccc(NCc3cnc4nc(N)nc(N)c4n3)cc2)CC1	–	111.6	99.6	–	24.4	23.4 (≈ 53.6 µM)	–	Ki (Thymidylate synthase [9]): Not Active; fractional inhibitory concentration index (FICI) (Leishmania mexicana [2]): 2.05; FICI [4]: 0.75; inhibition (Leishmania mexicana [5]): Active; Ki (Dihydrofolate reductase): 10 µM
CCc1ccc(NCc2cnc3nc(N)nc(N)c3n2)cc1C(=O)N1CCC(C(=O)OC)CC1	–	–	–	–	–	–	inactive	Ki (Dihydrofolate reductase): 4.68 µM
CCOC(=O)CN(Cc1cnc2nc(N)nc(N)c2n1)c1ccc(C(=O)N2CCC(C(=O)OC)CC2)cc1	–	102.3	100.8	inactive	21.9	–	inactive	inhibition at 100 ug/mL [12]: 28%
CCc1cc(C(=O)N2CCC(C(=O)OC)CC2)ccc1NCc1cnc2nc(N)nc(N)c2n1	–	90.6	104.2	inactive	19.6	21.8 (≈ 46.9 µM)	inactive	–
NC(=O)C1CCN(C(=O)c2ccc(NCc3cnc4nc(N)nc(N)c4n3)cc2)CC1	inactive	88.5	121.2	–	15.7	51 (≈ 121 µM)	–	–
COC(=O)C1CCN(C(=O)c2ccc(N(CCO)Cc3cnc4nc(N)nc(N)c4n3)cc2)CC1	–	100.1	122.2	–	12.9	–	–	Ki (Thymidylate synthase [9]; read-out: Ki): 64 µM; Activity (MRC5): Non-toxic
CCc1nc(N)nc(N)c1-c1ccc(Cl)cc1 [PYRIMETHAMINE]	–	102.5	68	–	–	16.2 (≈ 65.1 µM)	–	–
Nc1nc(N)c2nc(CNc3ccc(C(=O)N4CCC(C(=O)O)CC4)cc3)cnc2n1	inactive	–	–	–	–	–	–	–
